Measurements published in ChEMBL document CHEMBL3351752, “Discovery and in vivo evaluation of alcohol-containing benzothiazoles as potent dual-targeting bacterial DNA supercoiling inhibitors” (Bioorg Med Chem Lett, 2014).
In brackets after ≈: the same amount, converted by molar mass.

Columns and labels:
Streptococcus pyogenes [1] = assay: Antibacterial activity against Streptococcus pyogenes 51339 assessed as growth inhibition; format: functional
Staphylococcus aureus [2] = assay: Inhibition of Staphylococcus aureus DNA gyrase ATPase subunit GyrA2/GyrB2 after 60 mins by malachite green staining assay
[3] = Fraction unbound in mouse plasma by ultracentrifugation; format: ADME, cell-free
Method in brief: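 Compound at 10 µM (1% DMSO) was equilibrated in neat plasma at 37 °C for 60 min. Duplicate aliquots were ultracentrifuged at 250,000g for 4.2 h at 37 °C. Free compound in the plasma-water supernatant was compared with uncentrifuged samples incubated alike. Uncentrifuged samples kept at 20 °C checked degradation, and diltiazem served as stability control. Analysis was by LCMS.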

Staphylococcus aureus [4] = assay: Antibacterial activity against Staphylococcus aureus ATCC 29213 assessed as growth inhibition in presence of 50% horse serum; format: functional
Staphylococcus aureus [5] = assay: Antibacterial activity against Staphylococcus aureus ATCC 29213 assessed as growth inhibition; format: functional
Haemophilus influenzae = assay: Antibacterial activity against Haemophilus influenzae 49247 assessed as growth inhibition; format: functional
Staphylococcus aureus [6] = assay: Antimicrobial activity against Staphylococcus aureus harboring GyrB T173N mutant assessed as growth inhibition; format: functional
Streptococcus pyogenes [7] = assay: Antimicrobial activity against Streptococcus pyogenes harboring ParE A53S mutant assessed as growth inhibition; format: functional
Staphylococcus aureus [8] = assay: Ratio of MIC for Staphylococcus aureus ATCC 29213 assessed as growth inhibition in presence of 50% horse serum to MIC for Staphylococcus aureus ATCC 29213 assessed as growth inhibition; format: functional

fraction unbound [3] | SMILES | MIC (Streptococcus pyogenes [1]) [µg/mL] | inhibitory concentration (Staphylococcus aureus [2]) [µg/mL] | MIC (Staphylococcus aureus [4]) [µg/mL] | MIC (Staphylococcus aureus [5]) [µg/mL] | MIC (Haemophilus influenzae) [µg/mL] | MIC (Staphylococcus aureus [6]) [µg/mL] | MIC (Streptococcus pyogenes [7]) [µg/mL] | Ratio (Staphylococcus aureus [8])
0.061 | CCNC(=O)Nc1nc2cc(-c3cnc(C(C)(C)O)nc3)cc(-c3cc(CN4CC[C@H](F)C4)ccn3)c2s1 | 0.06 (≈ 0.112 µM) | 0.008 | 0.25 | 0.12 (≈ 0.224 µM) | 2 (≈ 3.73 µM) |  |  | 
0.223 | CCNC(=O)Nc1nc2cc(-c3cnc(C(C)(C)O)nc3)cc(-c3cc(CN4CC(C)(O)C4)ccn3)c2s1 | 0.12 (≈ 0.225 µM) | 0.011 | 0.5 | 0.5 (≈ 0.937 µM) | 4 (≈ 7.5 µM) |  |  | 
 | CCNC(=O)Nc1nc2cc(-c3cnc([C@@H](O)[C@H](O)C(F)F)nc3)cc(-c3ccccn3)c2s1 (racemic) | 0.12 (≈ 0.247 µM) | 0.004 | 0.25 | 0.06 (≈ 0.123 µM) | 0.25 (≈ 0.514 µM) | 0.5 (≈ 1.03 µM) | 1 (≈ 2.06 µM) | 
 | CCNC(=O)Nc1nc2cc(-c3cnc(C4(O)CNC4)nc3)cc(-c3ccccn3)c2s1 | 8 (≈ 17.9 µM) | 0.029 | > 16 | > 16 | > 16 | > 16 | > 16 | 
 | CCNC(=O)Nc1nc2cc(-c3cnc(C4(O)CCCC4)nc3)cc(-c3ccccn3)c2s1 | 0.12 (≈ 0.261 µM) | 0.005 | 0.5 | 0.03 (≈ 0.0651 µM) | 1 (≈ 2.17 µM) | 0.25 (≈ 0.543 µM) | 2 (≈ 4.34 µM) | 
0.194 | CCNC(=O)Nc1nc2cc(-c3cnc(C(C)(C)O)nc3)cc(-c3cc(CN4CCC(C)(O)C4)ccn3)c2s1 (configuration not stated) | 0.25 (≈ 0.456 µM) | 0.008 | 0.25 | 0.5 (≈ 0.913 µM) | 8 (≈ 14.6 µM) |  |  | 
 | CCNC(=O)Nc1nc2cc(-c3cnc(C4(O)CCN(C)CC4)nc3)cc(-c3ccccn3)c2s1 | 1 (≈ 2.04 µM) | 0.011 | 0.5 | 1 (≈ 2.04 µM) | 8 (≈ 16.3 µM) | 8 (≈ 16.3 µM) | 8 (≈ 16.3 µM) | 
 | CCNC(=O)Nc1nc2cc(-c3cnc([C@@H](O)[C@@H](O)C(F)(F)F)nc3)cc(-c3ccccn3)c2s1 (racemic) | 0.12 (≈ 0.238 µM) | 0.004 | 0.25 | 0.12 (≈ 0.238 µM) | 0.5 (≈ 0.991 µM) | 0.5 (≈ 0.991 µM) | 1 (≈ 1.98 µM) | 
 | CCNC(=O)Nc1nc2cc(-c3cnc(C(O)C(C)(C)C)nc3)cc(-c3ccccn3)c2s1 (racemic) | 0.12 (≈ 0.259 µM) | 0.012 | 2 | 0.12 (≈ 0.259 µM) |  | 0.25 (≈ 0.54 µM) | 2 (≈ 4.32 µM) | 
 | CCNC(=O)Nc1nc2cc(-c3cnc(C(C)(O)CO)nc3)cc(-c3ccccn3)c2s1 (racemic) | 0.12 (≈ 0.266 µM) | 0.006 | 0.25 | 0.12 (≈ 0.266 µM) | 0.5 (≈ 1.11 µM) | 1 (≈ 2.22 µM) | 2 (≈ 4.44 µM) | 
 | CCNC(=O)Nc1nc2cc(-c3cnc(C4(O)CCS(=O)(=O)CC4)nc3)cc(-c3ccccn3)c2s1 | 0.25 (≈ 0.477 µM) | 0.006 | 0.5 | 0.25 (≈ 0.477 µM) | 1 (≈ 1.91 µM) | 1 (≈ 1.91 µM) | 2 (≈ 3.81 µM) | 
 | CCNC(=O)Nc1nc2cc(-c3cnc(C(C)O)nc3)cc(-c3ccccn3)c2s1 (configuration not stated) | 0.06 (≈ 0.143 µM) |  | 0.12 | 0.03 (≈ 0.0713 µM) | 0.5 (≈ 1.19 µM) | 0.25 (≈ 0.595 µM) | 1 (≈ 2.38 µM) | 4
 | CCNC(=O)Nc1nc2cc(-c3cnc(C4(O)CCOCC4O)nc3)cc(-c3ccccn3)c2s1 (racemic) | 0.12 (≈ 0.244 µM) | 0.009 | 0.5 | 0.5 (≈ 1.02 µM) | 2 (≈ 4.06 µM) | 4 (≈ 8.12 µM) | 2 (≈ 4.06 µM) | 
 | CCNC(=O)Nc1nc2cc(-c3cnc(C4(O)CCCCC4)nc3)cc(-c3ccccn3)c2s1 | 8 (≈ 16.9 µM) | 0.054 |  | 8 (≈ 16.9 µM) | > 16 | > 16 | > 16 | 
0.11 | CCNC(=O)Nc1nc2cc(-c3cnc(C(C)(C)O)nc3)cc(-c3cc(CN4CC(OC)C4)ccn3)c2s1 | 0.12 (≈ 0.225 µM) | 0.011 | 0.25 | 0.12 (≈ 0.225 µM) | 2 (≈ 3.75 µM) |  |  | 
 | CCNC(=O)Nc1nc2cc(-c3cnc(C(O)(CC)CC)nc3)cc(-c3ccccn3)c2s1 | 0.5 (≈ 1.08 µM) | 0.017 | 4 | 0.25 (≈ 0.54 µM) | 8 (≈ 17.3 µM) | 1 (≈ 2.16 µM) | 8 (≈ 17.3 µM) | 
0.194 | CCNC(=O)Nc1nc2cc(-c3cnc(C(C)(C)O)nc3)cc(-c3cc(CN4CC[C@@H](O)C4)ccn3)c2s1 | 0.25 (≈ 0.468 µM) | 0.007 | 0.5 | 0.5 (≈ 0.937 µM) | 4 (≈ 7.5 µM) |  |  | 
 | CCNC(=O)Nc1nc2cc(-c3cnc(C4(O)CCSCC4)nc3)cc(-c3ccccn3)c2s1 | 0.5 (≈ 1.01 µM) | 0.005 | 1 | 0.12 (≈ 0.244 µM) | 2 (≈ 4.06 µM) | 0.25 (≈ 0.507 µM) | 4 (≈ 8.12 µM) | 

fraction unbound [3] | SMILES | MIC (Streptococcus pyogenes [1]) [µg/mL] | inhibitory concentration (Staphylococcus aureus [2]) [µg/mL] | MIC (Staphylococcus aureus [4]) [µg/mL] | MIC (Staphylococcus aureus [5]) [µg/mL] | MIC (Haemophilus influenzae) [µg/mL] | MIC (Staphylococcus aureus [6]) [µg/mL] | MIC (Streptococcus pyogenes [7]) [µg/mL] | Ratio (Staphylococcus aureus [8])
 | CCCC(O)c1ncc(-c2cc(-c3ccccn3)c3sc(NC(=O)NCC)nc3c2)cn1 (racemic) | 0.06 (≈ 0.134 µM) | 0.007 | 0.25 | 0.03 (≈ 0.0669 µM) | 1 (≈ 2.23 µM) | 0.25 (≈ 0.557 µM) | 2 (≈ 4.46 µM) | 
 | CCNC(=O)Nc1nc2cc(-c3cnc([C@@H](O)[C@@H](C)O)nc3)cc(-c3ccccn3)c2s1 (racemic) | 0.12 (≈ 0.266 µM) | 0.007 | 0.25 | 0.25 (≈ 0.555 µM) | 1 (≈ 2.22 µM) | 1 (≈ 2.22 µM) | 1 (≈ 2.22 µM) | 
 | CCNC(=O)Nc1nc2cc(-c3cnc(C4(O)CCOCC4)nc3)cc(-c3ccccn3)c2s1 | 0.12 (≈ 0.252 µM) | 0.005 | 0.12 | 0.06 (≈ 0.126 µM) | 1 (≈ 2.1 µM) | 0.25 (≈ 0.525 µM) | 2 (≈ 4.2 µM) | 
0.041 | CCNC(=O)Nc1nc2cc(-c3cnc(C(C)(C)O)nc3)cc(-c3cc(CN4CCC(F)(F)C4)ccn3)c2s1 | 0.03 (≈ 0.0542 µM) | 0.007 | 0.25 | 0.06 (≈ 0.108 µM) | > 16 |  |  | 
0.067 | CCNC(=O)Nc1nc2cc(-c3cnc(C(C)(C)O)nc3)cc(-c3cc(CN4CCCC4)ccn3)c2s1 | 0.5 (≈ 0.966 µM) | 0.012 | 0.5 | 0.5 (≈ 0.966 µM) | 4 (≈ 7.73 µM) |  |  | 
 | CCNC(=O)Nc1nc2cc(-c3cnc([C@@H](O)[C@H](O)C(F)(F)F)nc3)cc(-c3ccccn3)c2s1 (racemic) | 0.12 (≈ 0.238 µM) | 0.005 | 0.25 | 0.06 (≈ 0.119 µM) | 0.5 (≈ 0.991 µM) | 0.25 (≈ 0.496 µM) | 1 (≈ 1.98 µM) | 
 | CCNC(=O)Nc1nc2cc(-c3cnc(C4(O)CCNCC4)nc3)cc(-c3ccccn3)c2s1 | 2 (≈ 4.21 µM) | 0.01 | 4 | 8 (≈ 16.8 µM) | > 16 | > 16 | > 16 | 
 | CCNC(=O)Nc1nc2cc(-c3cnc(CO)nc3)cc(-c3ccccn3)c2s1 | 0.06 (≈ 0.148 µM) |  | 0.06 | 0.03 (≈ 0.0738 µM) | 0.25 (≈ 0.615 µM) | 0.25 (≈ 0.615 µM) | 0.5 (≈ 1.23 µM) | 2
0.22 | CCNC(=O)Nc1nc2cc(-c3cnc(C(C)(C)O)nc3)cc(-c3cc(CN4CC(O)C4)ccn3)c2s1 | 0.25 (≈ 0.481 µM) | 0.004 | 1 | 1 (≈ 1.92 µM) | 2 (≈ 3.85 µM) |  |  | 
 | CCNC(=O)Nc1nc2cc(-c3cnc(C(O)CO)nc3)cc(-c3ccccn3)c2s1 (racemic) | 0.12 (≈ 0.275 µM) | 0.006 | 0.5 | 0.12 (≈ 0.275 µM) | 0.5 (≈ 1.15 µM) | 2 (≈ 4.58 µM) | 2 (≈ 4.58 µM) | 
0.063 | CCNC(=O)Nc1nc2cc(-c3cnc(C(C)(C)O)nc3)cc(-c3cc(CN4CC[C@@H](F)C4)ccn3)c2s1 | 0.06 (≈ 0.112 µM) | 0.005 | 0.25 | 0.06 (≈ 0.112 µM) | 1 (≈ 1.87 µM) |  |  | 
 | CCNC(=O)Nc1nc2cc(-c3cnc(C4(O)COC4)nc3)cc(-c3ccccn3)c2s1 | 0.12 (≈ 0.268 µM) | 0.006 | 0.12 | 0.06 (≈ 0.134 µM) | 0.5 (≈ 1.11 µM) | 0.5 (≈ 1.11 µM) | 2 (≈ 4.46 µM) | 
 | CCNC(=O)Nc1nc2cc(-c3cnc(C(O)C4CC4)nc3)cc(-c3ccccn3)c2s1 (racemic) | 0.06 (≈ 0.134 µM) | 0.008 | 0.25 | 0.06 (≈ 0.134 µM) | 0.5 (≈ 1.12 µM) | 0.25 (≈ 0.56 µM) | 1 (≈ 2.24 µM) | 
 | CCNC(=O)Nc1nc2cc(-c3cnc(C(O)CC)nc3)cc(-c3ccccn3)c2s1 (racemic) | 0.06 (≈ 0.138 µM) | 0.006 | 0.25 | 0.06 (≈ 0.138 µM) | 1 (≈ 2.3 µM) | 0.25 (≈ 0.575 µM) | 1 (≈ 2.3 µM) | 
0.056 | CCNC(=O)Nc1nc2cc(-c3cnc(C(C)(C)O)nc3)cc(-c3cc(CNC4CC4)ccn3)c2s1 | 0.12 (≈ 0.238 µM) | 0.006 | 0.25 | 0.12 (≈ 0.238 µM) | 2 (≈ 3.97 µM) |  |  | 
 | CCNC(=O)Nc1nc2cc(-c3cnc(C(O)CN4CCOCC4)nc3)cc(-c3ccccn3)c2s1 (racemic) | 0.12 (≈ 0.237 µM) | 0.011 | 0.25 | 0.12 (≈ 0.237 µM) | 2 (≈ 3.96 µM) | 1 (≈ 1.98 µM) | 2 (≈ 3.96 µM) | 
0.09 | CCNC(=O)Nc1nc2cc(-c3cnc(C(C)(C)O)nc3)cc(-c3cc(CN4CC[C@@H](OC)C4)ccn3)c2s1 | 0.25 (≈ 0.456 µM) | 0.009 | 0.5 | 0.25 (≈ 0.456 µM) | 4 (≈ 7.3 µM) |  |  | 
